Measured values taken from the M2OR odorant receptor database.

Molecular target: T1, OR5K1 (Homo sapiens) (UniProt Q8NHB7)
T1 sequence (whole entry): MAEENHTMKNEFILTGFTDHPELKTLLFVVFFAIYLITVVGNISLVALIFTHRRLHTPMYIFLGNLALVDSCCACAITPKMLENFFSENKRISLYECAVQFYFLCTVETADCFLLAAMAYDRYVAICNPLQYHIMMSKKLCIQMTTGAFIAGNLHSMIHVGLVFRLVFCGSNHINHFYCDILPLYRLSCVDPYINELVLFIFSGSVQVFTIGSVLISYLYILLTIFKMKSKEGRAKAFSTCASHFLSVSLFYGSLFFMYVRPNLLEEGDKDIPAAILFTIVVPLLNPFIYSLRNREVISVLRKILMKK
Details: stereoisomer not certain
Method in brief: (§1)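 Transient luciferase assays in mammalian cell lines were common, though methods varied by source. The values come from published papers and their supplementary material, with extra details from the original authors when needed. Responsive refers to a measured signal the original authors judged statistically different from baseline, and non-responsive (inactive) to the remainder.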
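Further: active if original authors judged signal statistically different from baseline.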

Row | SMILES | odorant receptor agonist call
1 | NCC(=O)c1ccccc1 | inactive
2 | C=CCc1ccc(OC)cc1 | inactive
3 | SCc1ccco1 | inactive
4 | C=CCSSCC=C | inactive
5 | COc1ccc(C=O)cc1 | inactive
6 | C=CCOC(=O)Cc1ccccc1 | inactive
7 | O=Cc1ccc2c(c1)OCO2 | inactive
8 | CCOC(=O)Cc1ccccc1 | inactive
9 | Cc1ccccc1O | inactive
10 | CSSC | inactive
11 | Cc1ccc(O)c(C)c1 | inactive

Molecular target: T2, OR5M3 (Homo sapiens) (UniProt Q8NGP4)
T2 sequence (whole entry): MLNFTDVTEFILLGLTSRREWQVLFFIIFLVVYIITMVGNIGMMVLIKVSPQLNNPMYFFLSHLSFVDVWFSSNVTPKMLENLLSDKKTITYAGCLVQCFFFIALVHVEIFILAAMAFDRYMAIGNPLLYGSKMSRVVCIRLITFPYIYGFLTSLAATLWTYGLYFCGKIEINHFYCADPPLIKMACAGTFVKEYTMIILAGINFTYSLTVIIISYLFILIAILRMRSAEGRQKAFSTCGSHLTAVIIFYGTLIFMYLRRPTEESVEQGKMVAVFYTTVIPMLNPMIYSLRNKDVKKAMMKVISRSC
Details: stereoisomer not certain
Method in brief: as §1

Row | SMILES | odorant receptor agonist call
12 | NCC(=O)c1ccccc1 | inactive
13 | C=CCc1ccc(OC)cc1 | inactive
14 | SCc1ccco1 | inactive
15 | C=CCSSCC=C | inactive
16 | COc1ccc(C=O)cc1 | inactive
17 | C=CCOC(=O)Cc1ccccc1 | inactive
18 | Cc1c([N+](=O)[O-])c(C)c([N+](=O)[O-])c(C(C)(C)C)c1[N+](=O)[O-] | inactive
19 | O=Cc1ccc2c(c1)OCO2 | inactive
20 | CCOC(=O)Cc1ccccc1 | inactive
21 | Cc1ccccc1O | inactive
22 | CSSC | inactive
23 | Cc1ccc(O)c(C)c1 | inactive
